Experimental data: ChEMBL document CHEMBL4422632, “Design of Novel Inhibitors of Human Thymidine Phosphorylase: Synthesis, Enzyme Inhibition, in Vitro Toxicity, and Impact on Human Glioblastoma Cancer” (J Med Chem, 2019)
Activity calls are given as the source filed them. The calls are words filed in the database; no cut-off is given here.

Experiments:
U-87 MG [1] = assay: Anti-angiogenic activity in tumor of human U87MG cells xenografted in nude BALB/c mouse assessed as reduction in VEGF staining at 50 mg/kg, ip administered for 14 days by immunohistochemistry; format: functional, organism-based; conditions: U-87MG ATCC
Summary of the method: (§1)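 Male nude mice bearing subcutaneous right-flank xenografts of 5 x 10⁵ U-87 MG cells; dosing began at about 50 mm³ tumors, ip daily for 14 days. Tumors formalin-fixed, paraffin sections 3 µm; citrate pH 6 antigen retrieval at 95-98 °C; primary antibody overnight at 4 °C, HRP secondary, DAB. Positive area quantified by optical density at x200, 4 images per tumor; mean ± SEM, one-way ANOVA with Dunnett.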

U-87 MG [2] = assay: In-vivo inhibition of cell proliferation in human U87MG cells xenografted in BALB/c nude mouse at 50 mg/kg, ip after 14 days by Ki-67b-staining based assay; format: functional, organism-based; conditions: U-87MG ATCC
Summary of the method: (§2)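 Male BALB/c nude mice implanted subcutaneously with 5 x 10⁵ U-87 MG cells in the right flank. Treated IP at 50 mg/kg/day for 14 days, with saline controls, starting once tumors reached about 50 mm³. Tumors fixed in formaldehyde and cut at 3 µm. Citrate pH 6 antigen retrieval.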

U-87 MG [3] = assay: Antitumor activity against human U87MG cells xenografted in BALB/c nude mouse assessed as tumor growth inhibition 50 mg/kg/day, ip administered for 14 days; format: functional, organism-based; conditions: U-87MG ATCC
Summary of the method: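 5 x 10⁵ U-87 MG cells implanted subcutaneously in right flank of male BALB/c nude mice; at about 50 mm³, randomized to saline or ip 50 mg/kg/day, with temozolomide 50 mg/kg/day in the combination arm, for 14 days. Relative tumor volume = volume on day / day 0; TGI on day 14 = [1 − RTV treated/RTV control] x 100. Two-way ANOVA with Bonferroni.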

U-87 MG [4] = assay: Induction of apoptosis in human U87MG cells xenografted in BALB/c nude mouse assessed as caspase-3 levels at 50 mg/kg, ip after 14 days by immunohistochemistry; format: functional, organism-based; conditions: U-87MG ATCC; summary of the method: as §2
U-87 MG [5] = assay: Anti-angiogenic activity in tumor of human U87MG cells xenografted in nude BALB/c mouse assessed as reduction in number of blood vessels at 50 mg/kg, ip administered for 14 days by hematoxylin and eosin-staining based light microscopy; format: functional, organism-based; conditions: U-87MG ATCC
Summary of the method: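 U-87 MG flank xenografts (5 x 10⁵ cells) in male nude mice; ip treatment daily from about 50 mm³ for 14 days, with temozolomide at 50 mg/kg/day in the co-treatment arm. Vessel density counted on HE-stained 3 µm sections by hot-spot method, mean of four fields per tumor at x200, avoiding gross haemorrhage. One-way ANOVA/Dunnett.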

[6] = Toxicity in nude BALB/c mouse xenografted with human U87MG cells assessed as reduction in body weight at 50 mg/kg, […]; format: organism-based; parameters: scale not given: the % may be the effect or the level left; conditions: in vivo, ip, 120 h
U-87 MG [7] = assay: Anti-angiogenic activity in tumor of human U87MG cells xenografted in nude BALB/c mouse assessed as reduction in CD31 staining at 50 mg/kg, ip administered for 14 days by immunohistochemistry; format: functional, organism-based; conditions: U-87MG ATCC; summary of the method: as §1
Thymidine phosphorylase = target: T1, Thymidine phosphorylase (Homo sapiens, UniProt P19971); assay: Inhibition of recombinant human thymidine phosphorylase expressed in Escherichia coli Rosetta (DE3) cells using thymidine as substrate after 1 min by UV/visible spectrophotometry
T1 sequence (P19971 whole entry): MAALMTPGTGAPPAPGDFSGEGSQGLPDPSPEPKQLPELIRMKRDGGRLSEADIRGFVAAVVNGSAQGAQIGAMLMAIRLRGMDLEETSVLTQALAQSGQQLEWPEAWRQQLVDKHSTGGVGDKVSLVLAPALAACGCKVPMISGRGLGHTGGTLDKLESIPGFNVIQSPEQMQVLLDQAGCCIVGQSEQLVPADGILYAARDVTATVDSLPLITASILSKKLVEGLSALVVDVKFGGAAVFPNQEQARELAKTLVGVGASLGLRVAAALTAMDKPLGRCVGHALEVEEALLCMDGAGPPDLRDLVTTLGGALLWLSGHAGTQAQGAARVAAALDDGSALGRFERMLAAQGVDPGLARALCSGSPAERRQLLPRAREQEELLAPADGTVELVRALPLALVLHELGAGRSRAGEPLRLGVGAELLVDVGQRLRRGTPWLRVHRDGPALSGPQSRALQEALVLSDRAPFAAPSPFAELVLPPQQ

| IC50 (Thymidine phosphorylase) [µM] | Compound | Activity (U-87 MG [1]) | inhibition (U-87 MG [2]) | TGI (U-87 MG [3]) | Activity (U-87 MG [4]) | Activity (U-87 MG [5]) | Activity [6] [%] | Activity (U-87 MG [7]) |
| --- | --- | --- | --- | --- | --- | --- | --- | --- |
|  | Cn1nnc2c(C(N)=O)ncn2c1=O [TEMOZOLOMIDE] | inactive | inactive | Active | inactive | inactive | < 20 | inactive |
| > 100 | O=c1[nH]c(CNCC(O)CO)c(Br)c(=O)[nH]1 (centres undefined) |  |  |  |  |  |  |  |
| > 100 | CCCN(CCC)Cc1[nH]c(=O)[nH]c(=O)c1I |  |  |  |  |  |  |  |
